Laboratory results as given in ChEMBL document CHEMBL1649293, “Susceptibilities of human cytomegalovirus clinical isolates and other herpesviruses to new acetylated, tetrahalogenated benzimidazole D-ribonucleosides” (Antimicrob Agents Chemother, 2009).
Active and inactive are the calls of the source. No cut-off for these calls is given here.

Assays:
Human betaherpesvirus 5 [1] = experiment: Antiviral activity against ganciclovir-sensitive HCMV infected in HFF assessed as reduction in viral plaque formation after 8 days by microscopy; assay type: functional, organism-based; conditions: Human betaherpesvirus 5, 192 h
In short: (§1)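 HFF (1 × 10^5/well) infected with GCV-sensitive or GCV-resistant clinical isolates at MOI 0.01. After 1 h, inoculum replaced by methyl cellulose overlay with DMEM, 3% FCS and compound dilutions in duplicate. Incubation 8 days at 37°C, then crystal violet staining and plaque counting by microscope. EC50 derived relative to untreated cells.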

Human betaherpesvirus 5 [2] = experiment: Antiviral activity against ganciclovir-resistant HCMV infected in HFF assessed as reduction in viral plaque formation after 8 days by microscopy; assay type: functional, organism-based; conditions: Human betaherpesvirus 5, 192 h; in short: as §1
Human betaherpesvirus 5 [3] = experiment: Antiviral activity against ganciclovir-sensitive HCMV infected in HFF assessed as formation of viral capsid type A at 10 uM measured after 72 hrs postinfection by electron microscopy; assay type: functional
In short: (§2)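 HFF (1 × 10^6) infected with GCV-sensitive or GCV-resistant clinical isolates at MOI 1, with or without 10 μM compound. Cells fixed 72 h p.i., embedded, thin-sectioned, and examined by transmission EM at 120 kV. Nuclear A, B and C capsids counted.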

Human betaherpesvirus 5 [4] = experiment: Antiviral activity against ganciclovir-sensitive HCMV infected in HFF assessed as formation of viral capsid type B at 10 uM measured after 72 hrs postinfection by electron microscopy; assay type: functional; in short: as §2
Human betaherpesvirus 5 [5] = experiment: Antiviral activity against ganciclovir-sensitive HCMV infected in HFF assessed as formation of viral capsid type C at 10 uM measured after 72 hrs postinfection by electron microscopy; assay type: functional; in short: as §2
Human betaherpesvirus 5 [6] = experiment: Antiviral activity against ganciclovir-resistant HCMV infected in HFF assessed as formation of viral capsid type A at 10 uM measured after 72 hrs postinfection by electron microscopy; assay type: functional; in short: as §2
Human betaherpesvirus 5 [7] = experiment: Antiviral activity against ganciclovir-resistant HCMV infected in HFF assessed as formation of viral capsid type B at 10 uM measured after 72 hrs postinfection by electron microscopy; assay type: functional; in short: as §2
Human betaherpesvirus 5 [8] = experiment: Antiviral activity against ganciclovir-resistant HCMV infected in HFF assessed as formation of viral capsid type C at 10 uM measured after 72 hrs postinfection by electron microscopy; assay type: functional; in short: as §2
[9] = Cytotoxicity against HFF after 8 days by XTT assay; assay type: cell-based; conditions: human, HFF cells
In short: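 XTT proliferation assay: HFF seeded at 5 × 10^4/well were exposed to a range of drug concentrations for 8 days at 37°C. XTT labeling mixture was then added for 4 h, and absorbance was read at 492 nm (reference 650 nm). CC50 was derived.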

[10] = Cytotoxicity against rat Rat2 cells after 8 days by XTT assay; assay type: cell-based
In short: (§3)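 XTT cell-proliferation read-out after 8 days of exposure at 37°C to varied drug concentrations. Absorbance was read at 492 nm against 650 nm reference, 4 h after adding XTT labeling mixture. CC50 was determined.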

[11] = Cytotoxicity against mouse NIH/3T3 cells after 8 days by XTT assay; assay type: cell-based, NIH3T3; in short: as §3
Human betaherpesvirus 5 [12] = experiment: Antiviral activity against HCMV AD169 infected in HFF assessed as viral plaque formation at 5 uM after 8 days by microscopy relative to control; assay type: functional
In short: (§4)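 Plaque reduction with compound at a single concentration of 5 μM. After infection, plaques were counted under a microscope, and inhibition was expressed relative to untreated infected cells.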

Human alphaherpesvirus 1 = experiment: Antiviral activity against Herpes simplex virus 1 KOS infected in HFF assessed as viral plaque formation at 5 uM after 8 days by microscopy relative to control; assay type: functional; in short: as §4
Human alphaherpesvirus 3 = experiment: Antiviral activity against VZV OKA infected in HFF assessed as viral plaque formation at 5 uM after 8 days by microscopy relative to control; assay type: functional; in short: as §4
[13] = Selectivity index, ratio of CC50 for HFF to EC50 for ganciclovir-sensitive HCMV infected in HFF
[14] = Selectivity index, ratio of CC50 for HFF to EC50 for ganciclovir-resistant HCMV infected in HFF
In short: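 CC50 in HFF (5 × 10^4/well) after 8 days at 37°C with drug dilutions, read by XTT (4 h, A492 with 650 nm reference). EC50 from 8-day plaque reduction in HFF infected with GCV-resistant clinical isolate at MOI 0.01 under methyl cellulose, duplicates, crystal violet staining.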

[15] = tested on: Murid betaherpesvirus 1 (mouse cytomegalovirus); experiment: Antiviral activity against MCMV Smith infected in NIH 3T3 assessed as viral plaque formation at 5 uM after 8 days by microscopy relative to control
Human betaherpesvirus 5 [16] = experiment: Antiviral activity against ganciclovir-sensitive HCMV infected in HFF assessed as cleavage of viral DNA concatemer at 10 uM measured after 72 hrs postinfection by […]; assay type: functional, organism-based
In short: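 HFF (1 × 10^6) infected with a GCV-sensitive clinical isolate at MOI 1 and treated with 10 μM compound. DNA was isolated 72 h p.i. and run by pulsed-field electrophoresis on 1% low-melting agarose (15–110 s pulses, 150 V, 27 h). Unit-length versus concatemeric DNA was viewed by ethidium bromide staining. Mock- and AD169-infected cells served as controls.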

Human betaherpesvirus 5 [17] = experiment: Antiviral activity against ganciclovir-resistant HCMV infected in HFF assessed as cleavage of viral DNA concatemer at 10 uM measured after 72 hrs postinfection by […]; assay type: functional, organism-based
Human betaherpesvirus 5 [18] = experiment: Antiviral activity against ganciclovir-sensitive HCMV infected in HFF assessed as cleavage of viral DNA concatemer at 30 uM measured after 72 hrs postinfection by […]; assay type: functional, organism-based
In short: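 HFF (1 × 10^6) infected with a GCV-sensitive clinical isolate at MOI 1 in the presence of 30 μM compound. DNA was harvested at 72 h p.i. and separated by PFGE in 1% low-melting agarose (15–110 s, 150 V, 27 h). Cleavage into unit-length genomes was judged after ethidium bromide staining.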

Human betaherpesvirus 5 [19] = experiment: Antiviral activity against ganciclovir-resistant HCMV infected in HFF assessed as cleavage of viral DNA concatemer at 30 uM measured after 72 hrs postinfection by […]; assay type: functional, organism-based

## OC[C@H]1O[C@@H](n2c(Br)nc3cc(Cl)c(Cl)cc32)[C@H](O)[C@@H]1O
Human betaherpesvirus 5 [1]
  EC50: 0.35 µM
Human betaherpesvirus 5 [2]
  EC50: 0.47 µM
Human betaherpesvirus 5 [3]
  Activity: 13.6%
Human betaherpesvirus 5 [4]
  Activity: 67.2%
Human betaherpesvirus 5 [5]
  Activity: 21.4%
Human betaherpesvirus 5 [6]
  Activity: 13.8%
Human betaherpesvirus 5 [7]
  Activity: 55%
Human betaherpesvirus 5 [8]
  Activity: 31.2%
[9]
  CC50 at 192 h: 314 µM
[10]
  CC50 at 192 h: 136 µM
[11]
  CC50 at 192 h: 88.1 µM
Human betaherpesvirus 5 [12]
  Activity: 0.34%
Human alphaherpesvirus 1
  Activity: 46.6%
Human alphaherpesvirus 3
  Activity: 31.6%
[13]
  Ratio CC50/EC50: 896
[14]
  Ratio CC50/EC50: 667
[15]
  Activity: 41.6%

## CC(=O)OC[C@H]1O[C@@H](n2c(Cl)nc3c(Cl)c(Cl)c(Cl)cc32)[C@H](OC(C)=O)[C@@H]1OC(C)=O
Human betaherpesvirus 5 [1]
  EC50: 0.34 µM
Human betaherpesvirus 5 [2]
  EC50: 0.15 µM
Human betaherpesvirus 5 [16]
  Activity: Active
Human betaherpesvirus 5 [17]
  Activity: Active
Human betaherpesvirus 5 [3]
  Activity: 10.5%
Human betaherpesvirus 5 [4]
  Activity: 76.4%
Human betaherpesvirus 5 [5]
  Activity: 13.3%
Human betaherpesvirus 5 [6]
  Activity: 8.6%
Human betaherpesvirus 5 [7]
  Activity: 61.5%
Human betaherpesvirus 5 [8]
  Activity: 29.9%
[9]
  CC50 at 192 h: 66.7 µM
[10]
  CC50 at 192 h: 19.2 µM
[11]
  CC50 at 192 h: 39.6 µM
Human betaherpesvirus 5 [12]
  Activity: 0.25%
Human alphaherpesvirus 3
  Activity: 31.1%
[13]
  Ratio CC50/EC50: 202
[14]
  Ratio CC50/EC50: 445
[15]
  Activity: 68.3%

## CC(=O)OC[C@H]1O[C@@H](n2c(Br)nc3c(Cl)c(Cl)c(Cl)cc32)[C@H](OC(C)=O)[C@@H]1OC(C)=O
Human betaherpesvirus 5 [1]
  EC50: 0.33 µM
Human betaherpesvirus 5 [2]
  EC50: 0.5 µM
Human betaherpesvirus 5 [18]
  Activity: Active
Human betaherpesvirus 5 [19]
  Activity: Active
Human betaherpesvirus 5 [3]
  Activity: 10.7%
Human betaherpesvirus 5 [4]
  Activity: 60.5%
Human betaherpesvirus 5 [5]
  Activity: 28.8%
Human betaherpesvirus 5 [6]
  Activity: 15.3%
Human betaherpesvirus 5 [7]
  Activity: 60.7%
Human betaherpesvirus 5 [8]
  Activity: 24%
[9]
  CC50 at 192 h: 27.9 µM
[10]
  CC50 at 192 h: 14.5 µM
[11]
  CC50 at 192 h: 15.1 µM
Human betaherpesvirus 5 [12]
  Activity: 0.42%
Human alphaherpesvirus 1
  Activity: 76.6%
Human alphaherpesvirus 3
  Activity: 26.1%
[13]
  Ratio CC50/EC50: 121
[14]
  Ratio CC50/EC50: 55.8
[15]
  Activity: 70.8%
